One compound from ChEMBL document CHEMBL4765399, “Design, synthesis, and biological evaluation of 5-((8-methoxy-2-methylquinolin-4-yl)amino)-1H-indole-2-carbohydrazide derivatives as novel Nur77 modulators” (Eur J Med Chem, 2020) can be followed below.

Active and inactive are the calls of the source. The calls are words filed in the database; no cut-off is given here.

For assay [1], the system named is QGY-7703. The assay is described as follows: Inhibition of colony formation in human QGY-7703 cells at 2 uM incubated for 24 hrs measured after cell culturing for 15 days in normal medium by crystal violet staining based assay. Type of assay: functional. The note with it: time 16.0 day. The method in brief:
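500 HepG2, QGY-7703 or SMMC-7721 cells per well allowed to attach 24 h, exposed to DMSO or 2.0 µM for 24 h, then grown 15 days in plain medium. Colonies fixed 30 min in 4% paraformaldehyde, stained 15 min with 0.1% crystal violet, photographed and counted.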

The test system of assay [2] is HepG2. As to the kind of experiment: Antitumor activity against human HepG2 cells xenografted in BALB/c mouse assessed as induction of ER stress by measuring increase in CHOP level in tumor tissue at 10 to 20 mg/kg/day, ip administered for 15 days by immunohistochemical analysis. The note with it: dose 10-20 mg/kg/day, time 15.0 day. It is filed as functional, organism-based. In a few lines:
(§1)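 HepG2 cells (5×10^6) injected subcutaneously into flanks of 4-week-old male Balb/c nude mice. At about 100 mm³, 15 mice were randomized to vehicle, 10 or 20 mg/kg i.p. once daily for 15 days. Tumors were then excised for immunostaining of paraffin sections (5 μm) or for western blot.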

In assay [3] the test system is HepG2. As to the kind of experiment: Induction of endoplasmic reticulum stress in Nur77 […] human HepG2 cells assessed as bip protein expression at 2 uM incubated for 6 to 12 hrs by Western blot analysis. Type of assay: functional, cell-based. The note with it: time 6-12 hrs. In a few lines: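 HepG2 and shNur77 HepG2 exposed to DMSO or 2.0 µM for 6 and 12 h; lysates immunoblotted for TRB3, Bip, CHOP and Nur77 (SDS-PAGE, nitrocellulose, overnight primary antibodies, HRP secondary, chemiluminescence).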
(Immunoblotting shows a protein as a band on a membrane.)

Assay [4] deals with HepG2. As to the kind of experiment: Induction of apoptosis in human HepG2 cells assessed as live cells at 2 uM incubated for 12 hrs by Annexin V-FITC/PI staining based flow cytometry (reference value: 90.7 to 94%). It is filed as functional. In general terms: Flow cytometry measures light scatter and fluorescence of single cells or particles in a stream.
Assay [5] deals with HepG2. As to the kind of experiment: Induction of apoptosis in human HepG2 cells assessed as live cells at 1 uM incubated for 12 hrs by Annexin V-FITC/PI staining based flow cytometry (reference value: 94%). Type of assay: functional.
For assay [6], the target named is T1, Nuclear receptor subfamily 4immunitygroup A member 1 (Homo sapiens, UniProt P22736). The assay is described as follows: Binding affinity to Nur77 ligand binding domain (unknown origin) at 10 uM by surface plasmon resonance analysis. The note with it: filed as modulator. The method in brief: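 Single-concentration SPR screen at 10.0 µM against Nur77-LBD; binding given as RU response.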
T1 sequence (P22736 whole entry, the tested form may be a part): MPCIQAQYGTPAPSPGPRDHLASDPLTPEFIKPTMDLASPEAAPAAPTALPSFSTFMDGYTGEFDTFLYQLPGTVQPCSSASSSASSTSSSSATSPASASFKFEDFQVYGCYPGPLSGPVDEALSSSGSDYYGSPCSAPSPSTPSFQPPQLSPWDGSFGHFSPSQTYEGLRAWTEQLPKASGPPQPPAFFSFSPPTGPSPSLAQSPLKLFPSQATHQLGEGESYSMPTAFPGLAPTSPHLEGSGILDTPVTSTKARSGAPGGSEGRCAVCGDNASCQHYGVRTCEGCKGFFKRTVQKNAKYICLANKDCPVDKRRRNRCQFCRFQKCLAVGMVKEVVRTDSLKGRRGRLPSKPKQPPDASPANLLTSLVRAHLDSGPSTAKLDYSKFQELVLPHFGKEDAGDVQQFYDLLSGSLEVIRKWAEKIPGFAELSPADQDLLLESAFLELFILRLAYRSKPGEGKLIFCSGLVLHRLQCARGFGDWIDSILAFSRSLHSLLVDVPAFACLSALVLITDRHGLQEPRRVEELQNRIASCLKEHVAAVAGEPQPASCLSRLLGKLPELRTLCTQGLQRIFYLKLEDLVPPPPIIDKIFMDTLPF
(In SPR one partner is held on a chip, and binding of the other changes the refractive index at the surface.)

The test system of assay [7] is QGY-7703. The assay is described as follows: Induction of endoplasmic reticulum stress in human QGY-7703 cells assessed as increase in CHOP protein expression incubated for 12 hrs by Western blot analysis. It is filed as functional, cell-based. The note with it: dose 0.5-2 µM. The method in brief: (§2)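 HepG2, QGY-7703 and SMMC-7721 treated with graded concentrations for 12 h. Lysed in RIPA with inhibitors; 40-80 µg protein separated by SDS-PAGE, blotted to nitrocellulose, blocked 1 h in 5% milk, primary antibodies overnight (LC3, Beclin1, Bip, CHOP, TRB3), HRP secondaries, chemiluminescence.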

Assay [8] concerns HepG2. As to the kind of experiment: Induction of apoptosis in human HepG2 cells assessed as necrotic cells at 2 uM incubated for 12 hrs by Annexin V-FITC/PI staining based flow cytometry (reference value: 0.068 to 0.23%). Type of assay: functional.
For assay [9], the system named is HepG2. The assay is described as follows: Induction of apoptosis in human HepG2 cells assessed as cleaved caspase-3 expression at 2 uM pretreated with ER stress inhibitor, 4-PBA for 2 hrs followed by incubation with compound for 12 hrs by Western blot analysis. It is filed as functional, cell-based. The method in brief: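 HepG2 cells grown to confluence were pretreated 2 h with 2 mM 3-MA (autophagy inhibitor) or 2 mM 4-PBA (ER stress inhibitor), then exposed to compound for 12 h. Proteins (40–80 µg, RIPA lysate) were resolved by SDS-PAGE and blotted for PARP, cleaved caspase-3/-9, Bcl-2 and Bax, with chemiluminescent detection.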

The subject of assay [10] is SMMC-7721. As to the kind of experiment: Induction of autophagy in human SMMC-7721 cells assessed as increase in LC3-II expression measured after 12 hrs by Western blot analysis. It is filed as functional, cell-based. The note with it: dose 0.5-2 µM. In a few lines:
as §2

The target in assay [11] is T1, Nuclear receptor subfamily 4immunitygroup A member 1. As to the kind of experiment: Modulation of Nur77 in human HepG2 cells assessed as induction of mitochondrial translocation at 2 uM incubated for 6 hrs by Mito-tracker based confocal microscopy. The note with it: Mitochondria, filed as modulator. In a few lines:
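HepG2 cells given 2.0 µM for 6 h, then stained with anti-Nur77 antibody plus Mito-tracker. Cells fixed in 4% paraformaldehyde for 20 min, permeabilized with 0.1% Triton X-100, blocked with 5% BSA. Anti-Nur77 (1:500) for 1 h, then FITC- or Cy3-conjugated anti-rabbit IgG for 1 h. Imaged by confocal microscopy.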

For assay [12], the system named is SMMC-7721. The assay is described as follows: Antiproliferative activity against human SMMC-7721 cells assessed as reduction in cell viability at 2 uM by MTT assay. It is filed as functional, cell-based. The note with it: time 12-48 hrs, TDE = time-dependent effect. The method in brief: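 Cells treated with 2.0 µM over a time course; viability read by MTT. HepG2, SMMC-7721 kept in DMEM, QGY-7703 in RPMI 1640, with 10% FBS at 37 °C and 5% CO2.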

Assay [13] deals with HepG2. As to the kind of experiment: Induction of endoplasmic reticulum stress in human HepG2 cells assessed as increase in bip protein expression incubated for 12 hrs by Western blot analysis. Type of assay: functional, cell-based. The note with it: dose 0.5-2 µM. In a few lines: as §2
The subject of assay [14] is HepG2. As to the kind of experiment: Antitumor activity against human HepG2 cells xenografted in BALB/c mouse assessed as induction of ER stress by measuring increase in TRB3 level in tumor tissue at 10 to 20 mg/kg/day, ip administered for 15 days by western blot analysis. It is filed as functional, organism-based. The note with it: dose 10-20 mg/kg/day, time 15.0 day. The method in brief:
as §1

Assay [15] deals with HepG2. The assay is described as follows: Induction of autophagy in human HepG2 cells assessed as increase in LC3-II expression measured after 12 hrs by Western blot analysis. Type of assay: functional, cell-based. The note with it: dose 0.5-2 µM. In a few lines: as §2

`COc1cccc2c(Nc3ccc4[nH]c(C(=O)N/N=C/c5ccc(SC)cc5)cc4c3)cc(C)nc12`: in the assay on QGY-7703 [1], the inhibition entry was “Active”. Moreover, the result (in the assay on HepG2 [2]; in assay [11]; in the assay on HepG2 [14]) was Active. Further, the outcome in the assay on HepG2 [3] and in the assay with HepG2 [9] was inactive. Further, the Activity is 8.8% in the assay with HepG2 [4]; 65% in the assay on HepG2 [5]; 91.6 RU in assay [6]; “Dose-dependent effect” in the assay on QGY-7703 [7]; 0% in the assay on HepG2 [8]; “Dose-dependent effect” in the assay on SMMC-7721 [10]. Moreover, the Activity entry in the assay on SMMC-7721 [12] is “Tde”; with HepG2 [13] it was “Dose-dependent effect”; with HepG2 [15], “Dose-dependent effect”.
